Laboratory results as given in publication PMC4910733 (Oncoimmunology, 2015).

Assays:
[1] = test system: NK cell killing of HL cell lines (L428, L540, KMH2); format: cell-based, human; conditions: L428 and L540 treated 24 h at 10 μM, E:T 10:1
Outline: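 NK cells purified to >96%, stimulated with 0.5 µg/mL PHA plus 10 ng/mL rIL-2, then cultured 15 d in RPMI1640 with 10% FCS and rIL-2; n = 6. Target HL cells were pre-exposed 24 h to medium, DMSO or test compound (10 µM). 4-h 51Cr release at E:T 10:1. Some effectors received anti-NKG2D mAb (5 µg/mL) or isotype control. Specific lysis = (experimental − spontaneous)/(maximum − spontaneous).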

[2] = test system: HL cell lines, isolated MSC; assay: Toxicity by mitochondrial potential; format: cell-based, human; conditions: for toxic effect (mitochondrial potential, JC-1): HL cell lines or isolated MSC, 2.5 up to 10 μM, 48, 72 and 96 h (not shown)
MMP-9 = MMP-9 (Homo sapiens, UniProt P14780); assay: MMP inhibition assay; format: biochemical; conditions: read-out: MMP9 IC50; average of three determinations, SD <10%
Sequence of MMP-9 (P14780 107-707 limits assumed): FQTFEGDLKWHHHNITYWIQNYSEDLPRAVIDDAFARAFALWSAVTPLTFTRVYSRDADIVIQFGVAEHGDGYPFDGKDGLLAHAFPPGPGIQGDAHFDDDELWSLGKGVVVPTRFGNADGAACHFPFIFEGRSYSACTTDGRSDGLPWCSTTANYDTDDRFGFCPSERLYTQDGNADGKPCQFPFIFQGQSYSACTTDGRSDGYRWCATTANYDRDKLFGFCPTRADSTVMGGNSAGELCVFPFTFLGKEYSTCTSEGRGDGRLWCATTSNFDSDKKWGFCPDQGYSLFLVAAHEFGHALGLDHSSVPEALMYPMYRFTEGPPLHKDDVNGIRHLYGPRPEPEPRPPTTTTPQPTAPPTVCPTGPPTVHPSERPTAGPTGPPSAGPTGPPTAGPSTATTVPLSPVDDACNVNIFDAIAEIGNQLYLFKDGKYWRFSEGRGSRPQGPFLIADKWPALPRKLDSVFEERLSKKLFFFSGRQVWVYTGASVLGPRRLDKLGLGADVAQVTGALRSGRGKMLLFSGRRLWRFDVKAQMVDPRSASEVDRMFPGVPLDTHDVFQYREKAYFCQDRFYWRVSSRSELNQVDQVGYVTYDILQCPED
Outline: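 APMA-activated MMP-9 (1 mM, 1 h, 37°C), 1.3 nM final, was preincubated with test compound 3 h at 25°C in 50 mM Tris pH 7.5, 150 mM NaCl, 10 mM CaCl2, 0.05% Brij-35, 1% DMSO. Fluorogenic substrate Mca-Lys-Pro-Leu-Gly-Leu-Dap(Dnp)-Ala-Arg-NH2 at 2 µM final. Cleavage monitored (ex 325/em 400 nm) every 15 s for 20 min, in duplicate. IC50 via vi/vo = 1/(1+[I]/IC50).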

Recombinant human ADAM10 = target: T1, Recombinant human ADAM10 (Homo sapiens, UniProt O14672); assay: In vitro enzymatic inhibition assay; format: biochemical; conditions: read-out: ADAM10 IC50; average of three determinations, SD <10%
T1 sequence (O14672 214-748): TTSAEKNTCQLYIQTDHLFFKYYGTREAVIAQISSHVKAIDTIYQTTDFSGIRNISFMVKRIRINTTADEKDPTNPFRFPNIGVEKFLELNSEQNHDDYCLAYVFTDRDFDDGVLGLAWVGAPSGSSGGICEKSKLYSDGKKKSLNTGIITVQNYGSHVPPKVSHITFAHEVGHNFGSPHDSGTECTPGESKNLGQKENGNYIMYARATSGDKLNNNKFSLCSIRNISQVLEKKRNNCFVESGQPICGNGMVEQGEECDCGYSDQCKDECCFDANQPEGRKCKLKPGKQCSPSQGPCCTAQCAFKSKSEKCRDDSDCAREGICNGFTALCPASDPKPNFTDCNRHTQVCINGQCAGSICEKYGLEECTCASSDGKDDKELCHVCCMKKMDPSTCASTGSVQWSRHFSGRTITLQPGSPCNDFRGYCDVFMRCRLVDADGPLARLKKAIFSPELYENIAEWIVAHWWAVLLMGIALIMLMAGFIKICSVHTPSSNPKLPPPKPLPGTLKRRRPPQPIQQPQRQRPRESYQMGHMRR

[3] = target: Recombinant human MMP-14 catalytic domain (Homo sapiens, UniProt P50281); assay: MMP inhibition assay; format: biochemical; conditions: read-out: MMP14 IC50; average of three determinations, SD <10%
Outline: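 Recombinant human MMP-14 catalytic domain (1.0 nM final) was preincubated 3 h at 25°C with test compound in 50 mM Tris pH 7.5, 150 mM NaCl, 10 mM CaCl2, 0.05% Brij-35, 1% DMSO. Substrate Mca-Lys-Pro-Leu-Gly-Leu-Dap(Dnp)-Ala-Arg-NH2 at 2 µM final. Fluorescence (ex 325/em 400 nm) read every 15 s for 20 min, in duplicate. IC50 from vi/vo = 1/(1+[I]/IC50).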

MMP-2 = target: T2, MMP-2 (Homo sapiens, UniProt P08253); assay: MMP inhibition assay; format: biochemical; conditions: read-out: MMP2 IC50; average of three determinations, SD <10%
T2 sequence (P08253 110-660): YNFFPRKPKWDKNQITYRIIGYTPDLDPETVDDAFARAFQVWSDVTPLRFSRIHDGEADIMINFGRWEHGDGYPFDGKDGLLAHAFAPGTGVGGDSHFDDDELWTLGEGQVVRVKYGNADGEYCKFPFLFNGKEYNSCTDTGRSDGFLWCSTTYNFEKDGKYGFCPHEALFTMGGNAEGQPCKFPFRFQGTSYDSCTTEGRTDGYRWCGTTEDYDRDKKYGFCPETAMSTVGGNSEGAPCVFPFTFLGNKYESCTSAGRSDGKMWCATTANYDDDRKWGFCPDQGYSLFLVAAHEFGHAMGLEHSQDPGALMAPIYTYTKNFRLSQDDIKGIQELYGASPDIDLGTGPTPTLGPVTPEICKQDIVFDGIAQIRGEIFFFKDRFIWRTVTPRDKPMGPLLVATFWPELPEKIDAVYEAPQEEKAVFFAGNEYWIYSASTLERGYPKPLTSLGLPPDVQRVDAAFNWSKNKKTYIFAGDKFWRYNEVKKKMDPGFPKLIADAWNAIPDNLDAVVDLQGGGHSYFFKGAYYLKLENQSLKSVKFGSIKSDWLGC
Outline: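 Pro-MMP-2 was activated with APMA 2 mM, 1 h, 37°C. Enzyme (0.56 nM final) and test compound were incubated 3 h at 25°C in 50 mM Tris pH 7.5, 150 mM NaCl, 10 mM CaCl2, 0.05% Brij-35, 1% DMSO. Mca-Lys-Pro-Leu-Gly-Leu-Dap(Dnp)-Ala-Arg-NH2 at 2 µM final. Fluorescence (ex 325/em 400 nm) recorded every 15 s for 20 min, in duplicate. IC50 from vi/vo = 1/(1+[I]/IC50).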

| SMILES | increase of NK cell killing [1] | toxic effect (mitochondrial potential, JC-1) [2] | IC50 (MMP-9) [nM] | IC50 (Recombinant human ADAM10) [nM] | IC50 [3] [nM] | IC50 (MMP-2) [nM] | toxicity (JC1 staining) ([2]; HL cell lines, 100 μM as pervanadate, 40 min at 37°C (not shown)) |
| --- | --- | --- | --- | --- | --- | --- | --- |
| CNC(=O)[C@@H](NC(=O)[C@H](CCCc1ccccc1)[C@H](C)N(O)C=O)C(C)(C)C [GI254023X] | 2–3 fold | did not exert any toxic effect |  |  |  |  |  |
| NC(=O)NCCC[C@@H](NS(=O)(=O)c1ccc(OCc2cc(Br)cc(Br)c2)cc1)C(=O)NO [JG26] | 2–3 fold | did not exert any toxic effect | 1630 | 150 | 19500 | 240 |  |
| [Na+].[Na+].[Na+].[O]=[V]([O-])([O-])[O-] [Na3VO4, sodium orthovanadate] |  |  |  |  |  |  | not toxic |
